According to ChEMBL document CHEMBL1147950, “Polyphenols based on isoflavones as inhibitors of Helicobacter pylori urease” (Bioorg Med Chem, 2007):
Where “and” joins values, the source holds several entries; their conditions need not be identical. Identical values can stand only once.

Tests used:
[1] = molecular target: Urease subunit alpha/Urease subunit beta (Helicobacter pylori (strain ATCC 700392 / 26695) (Campylobacterpylori)) (UniProt P69996+P14916); assay: Inhibition of Helicobacter pylori ATCC 43504 urease at 400 ug/mL after 3 hrs pre-incubation
Chain of Urease subunit alpha/Urease subunit beta (Helicobacter pylori (strain ATCC 700392 / 26695) (Campylobacterpylori)) (P14916 whole entry, looked up): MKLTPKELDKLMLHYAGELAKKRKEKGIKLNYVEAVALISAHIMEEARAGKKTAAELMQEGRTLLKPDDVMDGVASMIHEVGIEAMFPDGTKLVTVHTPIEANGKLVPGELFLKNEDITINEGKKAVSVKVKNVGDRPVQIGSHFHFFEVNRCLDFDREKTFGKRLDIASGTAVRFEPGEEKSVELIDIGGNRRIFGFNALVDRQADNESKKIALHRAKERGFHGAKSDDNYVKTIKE
Chain of Urease subunit alpha/Urease subunit beta (Helicobacter pylori (strain ATCC 700392 / 26695) (Campylobacterpylori)) (P69996 whole entry, looked up): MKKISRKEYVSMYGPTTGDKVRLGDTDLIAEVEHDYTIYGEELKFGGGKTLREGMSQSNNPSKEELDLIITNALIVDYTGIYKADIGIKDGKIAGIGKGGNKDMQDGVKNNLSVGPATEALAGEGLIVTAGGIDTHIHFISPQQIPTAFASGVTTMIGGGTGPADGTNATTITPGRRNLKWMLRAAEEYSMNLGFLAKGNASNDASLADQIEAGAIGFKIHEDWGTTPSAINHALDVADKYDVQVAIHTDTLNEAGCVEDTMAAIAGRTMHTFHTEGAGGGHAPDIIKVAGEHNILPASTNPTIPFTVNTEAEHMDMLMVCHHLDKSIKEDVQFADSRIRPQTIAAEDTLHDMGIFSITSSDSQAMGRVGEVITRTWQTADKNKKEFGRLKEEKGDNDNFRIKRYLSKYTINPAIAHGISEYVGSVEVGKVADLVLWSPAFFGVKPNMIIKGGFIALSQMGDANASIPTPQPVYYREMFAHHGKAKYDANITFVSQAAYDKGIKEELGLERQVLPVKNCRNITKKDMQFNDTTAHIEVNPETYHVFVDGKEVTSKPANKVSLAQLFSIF
Procedure, shortened: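 Urease from H. pylori ATCC 43504 cultured 24 h at 37 °C in brucella broth with 10% heat-inactivated horse serum, microaerobic (5% O2, 10% CO2, 85% N2). 4 U enzyme preincubated with test compound 3 h at room temperature. Activity read as ammonia production by the indophenol method; percent inhibition recorded.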

[2] = molecular target: T1, Urease subunit alpha/Urease subunit beta (Helicobacter pylori (strain ATCC 700392 / 26695) (Campylobacterpylori), UniProt P69996); assay: Inhibition of Helicobacter pylori ATCC 43504 urease after 3 hrs pre-incubation
T1 sequence (P69996 whole entry): as the sequence (P69996 whole entry, looked up) above
T1 sequence (P14916 whole entry, further chain): as the sequence (P14916 whole entry, looked up) above
Procedure, shortened: (§1)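 Urease source: H. pylori ATCC 43504 grown 24 h at 37 °C, microaerobic (5% O2, 10% CO2, 85% N2), in brucella broth with 10% heat-inactivated horse serum. Enzyme (4 U) preincubated with test compound 3 h at room temperature. Ammonia production read by the indophenol method. IC50 values from triplicate measurements, reported as mean ± SD.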

[3] = molecular target: T1, Urease subunit alpha/Urease subunit beta; assay: Inhibition of Helicobacter pylori ATCC 43504 urease in presence of 0.4 mM 2-mercaptoethanol after 3 hrs pre-incubation; procedure, shortened: as §1
[4] = molecular target: T1, Urease subunit alpha/Urease subunit beta; assay: Inhibition of Helicobacter pylori ATCC 43504 urease in presence of 0.4 mM dithiothreitol after 3 hrs pre-incubation; procedure, shortened: as §1

SMILES	inhibition [1]	IC50 [2] [µM]	IC50 [3] [µM]	IC50 [4] [µM]
O=C(Cc1ccc(O)cc1)c1ccc(O)c(O)c1	39%			
O=C(Cc1ccc(O)cc1)c1ccc(O)c(O)c1O	51%			
COc1ccc(CC(=O)c2ccc(O)cc2O)cc1	14%			
COc1ccc(CC(O)c2ccc(OC)c(OC)c2O)cc1 (configuration not stated)	42%			
CC(=O)c1ccc(O)cc1O	14%			
CC(=O)c1ccc(O)c(O)c1O	38%			
COc1c(O)cc(O)c(C(=O)Cc2ccc(O)cc2)c1O	17%			
COc1ccc(CC(=O)c2ccc(O)c(O)c2O)cc1	44%			
CC(=O)NO [ACETOHYDROXAMIC ACID]		17	19	18
Oc1ccc(CCc2ccc(O)c(O)c2O)cc1	94.5%	30	71	53
CC(=O)c1ccc(O)c(O)c1	41%			
O=c1c(-c2ccc(O)cc2)coc2c(O)c(O)ccc12	81.7%	140	> 1480	> 1480
COc1c(O)cc(O)c2c(=O)c(-c3ccc(O)cc3)coc12	23% and 36%			
O=C(Cc1ccc(O)cc1)c1ccc(O)cc1O	16%			
